Sampled rows, rich in hits. Any-hit rate of the full collection: about 2%.
CDK5 inh: inhibitors of human CDK5/p35 kinase | actives 0.01% (n = 330,000) | Recombinant CDK5/p35, ADP-Glo luminescence, 60 min | inhibition, % at 10 µM | AID 488839 | Q00535+Q15078;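 active = highest replicate inhibition of at least 50% and at least 75% of replicates reaching 50%; inconclusive = only one of the two criteria met; inactive = both criteria failed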;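 also: plate controls were DMSO neutral control for no effect and GW8510 at 10 µM for full effect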
Target sequence (Q00535 whole entry, looked up): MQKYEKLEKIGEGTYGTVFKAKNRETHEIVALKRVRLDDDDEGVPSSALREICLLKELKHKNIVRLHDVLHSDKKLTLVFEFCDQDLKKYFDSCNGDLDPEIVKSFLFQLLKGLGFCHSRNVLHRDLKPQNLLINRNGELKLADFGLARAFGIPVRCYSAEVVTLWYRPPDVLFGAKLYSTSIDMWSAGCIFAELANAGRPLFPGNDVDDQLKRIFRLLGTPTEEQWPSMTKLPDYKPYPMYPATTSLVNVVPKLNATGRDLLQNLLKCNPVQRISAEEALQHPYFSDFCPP
Target sequence (Q15078 whole entry, looked up): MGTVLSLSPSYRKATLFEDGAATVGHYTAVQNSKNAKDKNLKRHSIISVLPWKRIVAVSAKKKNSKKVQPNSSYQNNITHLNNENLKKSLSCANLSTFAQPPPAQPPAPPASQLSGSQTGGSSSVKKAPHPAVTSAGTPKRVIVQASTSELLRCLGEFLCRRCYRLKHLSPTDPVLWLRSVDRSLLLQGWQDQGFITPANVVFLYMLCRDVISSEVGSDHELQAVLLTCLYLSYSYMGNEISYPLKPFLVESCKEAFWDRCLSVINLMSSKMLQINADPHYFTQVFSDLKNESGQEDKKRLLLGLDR
CAL PDZ FP-1: blocks peptide binding to the human CAL PDZ domain; Q9HD26; purified CAL PDZ, TMR-peptide fluorescence polarization, 1 h; inhibition, % at 24.9 µM; actives 0.92% (n = 300,000);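 active = mean inhibition of at least 30% with at least half of replicates also reaching 30%; inconclusive = no clear call, values can overlap the other calls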;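 also: 0% = DMSO neutral control and 100% = excess unlabeled competitor peptide PRC23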
CAL PDZ FP-2: human CAL PDZ-peptide interaction inhibition; inhibition, % at 20 µM; actives 0.02% (n = 330,000); purified CAL PDZ, TMR-peptide fluorescence polarization, 1 h;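 active = highest replicate inhibition of at least 40%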;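 also: plate controls were DMSO neutral control wells for no effect and unlabeled competitor peptide control wells for full effect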
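Material: tagged CAL PDZ protein CerCALP, purified; buffer or medium: sodium phosphate/NaCl buffer pH 7.4 with TCEP, IgG, Thesit; also added: fluorescent TMR peptide probe; schedule: 1 h incubation at room temperature before polarization reading; technique: fluorescence polarization from S- and P-plane intensities, G-factor corrected; control set: unlabelled peptide and DMSO controls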
S100A4 MyoIIA: S100A4-myosin IIA interaction inhibition | P26447 | S100A4/TAMRA-MyoIIA peptide fluorescence polarization | inhibition, % at 10.7 µM | actives 0.14% (n = 360,000);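 active = mean inhibition of at least 70% across replicates, with every replicate also reaching that level; inconclusive = mean inhibition reaches 70% but some replicates fall short; inactive = mean inhibition below 70%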
Target sequence (P26447 whole entry, looked up): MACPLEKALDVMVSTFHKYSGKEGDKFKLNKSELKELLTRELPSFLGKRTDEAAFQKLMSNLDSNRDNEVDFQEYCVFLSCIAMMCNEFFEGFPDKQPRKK
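Material: S100A4 monomer protein | Medium: HEPES pH 7.2 with CaCl2, KCl, NaCl, DTT, Triton | Reagent: Labelled myosin peptide probe, 5 nM | Doses: One dose per compound | Times: 5 min incubation before reading | Benchmarks: Neutral control DMSO, positive control TFP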
dFosB act: activators of mouse delta FosB homodimer | P13346 | purified delta FosB, TAMRA-CDK5 oligo fluorescence polarization; percent of positive-control signal above neutral wells | activation, % at 25 µM | actives 0.99% (n = 340,000);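 active = mean activation above about 17%, with every replicate also reaching it, limit read from the data, passing the limit was not always enough; inconclusive = only one of the two conditions met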
Statin myotox sup: suppression of simvastatin myotoxicity | C2C12 myotubes + simvastatin, ATP luminescence, 48 h; scaled: DMSO 0, geranylgeraniol control 100 | actives 0.78% (n = 330,000) | rescue of ATP level, % at 7.49 µM;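 active = mean ATP rescue above about 67%, or every replicate alone reaching that limit, limit read from the data, passing the limit was not always enough; inconclusive = no clear call, values can overlap the other calls; inactive = mean under the limit and some replicate under it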;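 also: myotubes were challenged with 10 µM simvastatin during compound exposure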
* = called active by the depositor; ? = inconclusive; . = no result given.

SMILES	CDK5 inh	CAL PDZ FP-1	CAL PDZ FP-2	S100A4 MyoIIA	dFosB act	Statin myotox sup
CCN(CC)c1ccc(/C=N/Nc2nc3ccccc3[nH]2)c(O)c1	0.3	-1.2	1.5	.	31.7*	-331.6
C[C@@H]1CCCCO[C@@H](CN(C)S(=O)(=O)c2ccc(F)cc2)[C@@H](C)CN([C@@H](C)CO)C(=O)c2cc(N(C)C)ccc2O1	.	.	.	-3.9	.	-13.1
COc1ccccc1CNC(=O)CSc1ccsc1[N+](=O)[O-]	1.1	-3.0	-3.4	-16.0	-1.8	.
O=C(NCCOc1ccccc1F)c1cc([N+](=O)[O-])ccc1N1CCOCC1	0.7	0.9	0.6	-8.5	-3.6	-27.7
CCN(C(=O)CN1C(=O)/C(=C/c2ccccc2)SC1=S)C1CCS(=O)(=O)C1 (stereo unspecified)	1.0	71.9*	0.4	-0.4	-5.2	7.3
CCN1C(=O)[C@@H]2[C@@H]3CN(S(=O)(=O)c4ccc(C)cc4)[C@@H](c4ccccc4Cl)[C@@H]3C(=O)C[C@@H]2C1=O	.	.	.	-0.5	.	-1.6
CC(C)(C)C(=O)NC(=S)Nc1ccc(S(=O)(=O)Nc2nccs2)cc1	-0.3	4.0	-0.1	4.4	-5.8	.
CC(C)CCN(CCC(C)C)C(CO)(CO)CO	1.1	3.7	0.7	-2.0	3.4	2.2
Cc1cc(C)nc(NS(=O)(=O)c2ccc(N=Cc3c(C)[nH]n(-c4ccccc4)c3=O)cc2)n1	0.9	-4.0	-2.4	-0.9	-6.7	.
O=C(NCCc1ccccc1)C1CCN(C2CCN(Cc3ccco3)CC2)CC1	-2.3	30.1*	11.5	-10.2	2.9	.
COc1ccc(OC)c(NC(=O)COC(=O)C2CCN(C(=O)c3ccc(Cl)cc3)CC2)c1	-3.2	-2.6	-2.1	8.6	-4.6	.
Cc1cccc(N2CCc3c2nc2ccc(Br)cc2c3N)c1	0.1	1.0	0.4	2.1	33.4*	-35.2
COc1ccc(-c2nc(CS(=O)CC(=O)NC(C)CCc3ccccc3)c(C)o2)cc1OC (stereo unspecified)	1.4	45.0*	0.4	2.1	-4.9	22.3
O=C(Cc1ccc(Cl)cc1)c1ccc(O)cc1	0.0	-9.9	-1.3	4.4	5.2	.
O=C(N1CCCCCC1)N1CCN(S(=O)(=O)N2CCCCC2)CC1	0.9	6.6	-1.4	.	-9.6	100.7*
Cc1cc(=O)oc2c(C)c(OCC(=O)N3CCN(c4ccc(F)cc4)CC3)ccc12	0.3	-8.2	-2.4	-0.7	-19.7	-0.6
Cc1cc(NC(=O)CCN2C(=O)/C(=C/c3ccccc3F)SC2=S)no1	.	.	.	1.3	.	.
COC(=O)c1ccc2nc3c(cc2c1)[C@@H]1CCN2C(=O)CCC[C@H](C3)[C@H]12	0.4	.	-1.9	-1.2	-1.2	18.8
Cc1ccc(/C=N/Nc2ccnc3cc(Cl)ccc23)c(C)c1	-1.7	7.2	-1.3	-5.6	49.4*	.
c1ccc2c(c1)ccc1ccccc12	-3.3	0.5	0.5	-1.1	1.3	0.3
CC(C)NC(=O)COc1coc(CN2CCN(c3ccccc3F)CC2)cc1=O	1.1	60.3*	-1.0	-4.8	0.9	17.8
COc1ccc(NC(=O)c2cc3ccccc3cc2O)cc1	0.3	-7.8	-1.0	7.9	-20.1	1.1
CCC(CC)C(=O)NC12CC3CC(CC(C3)C1)C2	2.6	-2.0	-0.9	.	6.4	89.4*
CCN(CC)C(=O)c1ccc(/C=C/c2c[nH]c3ccccc23)[n+](C)c1	-0.1	-3.0	-1.4	.	2.9	-73.2
Oc1ccc(/C=N/Nc2ccnc3cc(Cl)ccc23)c(O)c1	-3.2	-5.3	0.0	1.7	?	2.3
SMILES	CDK5 inh	CAL PDZ FP-1	CAL PDZ FP-2	S100A4 MyoIIA	dFosB act	Statin myotox sup
CCOC(=O)c1cccc(NC(=O)c2ccc(NC(=O)c3ccco3)cc2)c1	-3.1	.	-1.7	9.8	16.3*	-3.3
CCCN(CCC)CCCNC(=O)c1cc2c(-c3ccc(OC)c(OC)c3)nn(C)c2s1	-0.3	-3.8	-0.3	-0.5	0.0	0.5
COCC(C)N1CCC(Oc2cccc(C(=O)NCCc3ccccc3)c2)CC1 (stereo unspecified)	-1.2	48.7*	-0.2	-2.4	-9.5	-1.5
Clc1ccc2c(N/N=C/c3ccc(Br)cc3)ccnc2c1	1.6	-1.7	-0.6	12.8	33.9*	1.8
COc1ccccc1N(CC(=O)NC(C)(C)C)C(=O)Cn1nnc(-c2ccc(C)o2)n1	-0.6	-4.7	.	.	-5.2	10.8
O=C(COc1ccc(F)cc1Br)N1CCN(S(=O)(=O)/C=C/c2ccccc2)CC1	-0.1	53.5*	-0.7	4.9	-12.9	19.8
CCN1CCN(c2ccc(S(=O)(=O)N3CCCCC3)cc2NC(=O)c2cccc(C(F)(F)F)c2)CC1	-1.0	.	-0.3	-0.5	20.9*	-7.3
CC(CN1CCN(C)CC1)OC(=O)c1cccc(Cl)c1 (stereo unspecified)	1.1	157.4*	.	-3.2	-1.1	28.2
CCNC(=O)NC(=O)c1csc([N+](=O)[O-])c1	-1.0	40.5*	-0.7	0.0	5.6	.
C/C=C/c1ccc(OCCCNC2CCCC2)c(OC)c1	1.2	.	0.4	.	-8.4	-32.4
CCOc1ccccc1NC(=O)C(=O)N/N=C/c1cc(Br)ccc1O	-1.1	67.3*	-0.4	-1.2	5.3	19.6
O=C(NC(C(=O)c1ccccc1)c1ccccc1)c1ccccc1 (stereo unspecified)	-0.1	38.3*	-0.1	0.2	-7.6	-15.5
O=C(CSc1nnc(-c2cccnc2)n1-c1ccccc1)NCc1ccc2c(c1)OCO2	-1.0	-1.5	.	.	-8.0	9.4
Cc1cc(NC(=O)CCCN2C(=O)/C(=C/c3ccccc3Cl)SC2=S)no1	1.2	-5.6	-1.5	12.6	36.9*	5.6
COc1ccccc1NC(=O)CN1CCC(c2nc3ccc(C)cc3[nH]2)CC1	-1.7	93.1*	-0.9	-2.7	-12.8	-10.7
O=C1N=C(N2CCCCC2)S/C1=C/C1=Cc2ccccc2OC1	0.2	-0.6	-1.2	5.1	-6.6	.
CCOC(=O)CC(=O)CSc1nc(C)cc(C)c1C#N	.	38.9*	-1.9	.	-5.9	.
COc1ccccc1C(=O)Nc1cccc2nc(C)ccc12	-0.1	82.0*	8.1	3.8	-9.1	11.2
O=c1cc2oc3cc(O)c(O)cc3c(-c3ccccc3O)c-2cc1O	0.9	26.3	46.6*	.	-112.3	.
COc1ccc(Cl)c(OC)c1C(=O)NC(=O)Nc1nc(C)nc(C)n1	0.6	-0.6	-3.1	0.2	1.5	-1.1
COc1ccc2nc3sc(C(=O)N4CCN(C)CC4)cc3cc2c1	0.0	.	-0.3	.	-24.3	-25.0
COc1ccccc1NC(=O)NC1(C(=O)N2CCCCCC2)CCCCC1	-0.7	5.2	-1.1	.	-2.7	105.9*
